As usually defined, the IC50 is the concentration that inhibits the measured activity by half. Higher therefore signals a need for much substance. By Ki is commonly meant a measure of affinity in units of concentration, obtained from inhibition or displacement. A high value points to a looser hold on the target.

From ChEMBL document CHEMBL4138091, “Quinazoline based α1-adrenoreceptor antagonists with potent antiproliferative activity in human prostate cancer cell lines” (Eur J Med Chem, 2017) come the findings set out here.

Data set [1] deals with PC-3. The data set is described as follows: Antiproliferative activity against human PC3 cells after 120 hrs by MTT assay. Type of data set: functional, cell-based. Conditions: PC-3, 120 h. The procedure, abridged:
(§1)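 DU-145, PC-3 and LNCaP cells grown in RPMI with 10% fetal calf serum, 37 °C, 5% CO₂; seeded at 5 × 10³ cells/well, exposed to 0.1–50 µM for 120 h. After PBS wash, MTT (5 mg/mL) in PBS 4 h, formazan dissolved in isopropanol, read at 570 nm. Viability as % of untreated; IC50 from at least three independent dose-response curves.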

The test system of data set [2] is LNCaP. The data set is described as follows: Induction of apoptosis in human LNCAP cells assessed as increase in DNA fragmentation at 1 to 10 uM after 24 hrs by spectrophotometer relative to control. Type of data set: functional. Summed up: (§2)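 LNCaP cells seeded at 1 × 10³ cells/well, treated 1–10 µM for 24 h at 37 °C, 5% CO₂; lysed 30 min, centrifuged, supernatant ELISA with biotin anti-histone and peroxidase anti-DNA antibodies on streptavidin plate, ABTS 20 min, read 405 nm. Fold increase = treated/untreated absorbance; mean ± SD, three independent experiments.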

Data set [3] relates to LNCaP. The data set is described as follows: Prooxidant activity in human LNCAP cells assessed as increase in depletion of intercellular GSH level at 1 to 10 uM after 24 hrs by MCB dye-based spectrofluorometric analysis. Type of data set: functional, cell-based. Summed up:
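LNCaP cells seeded at 2 × 10⁴ cells/well, treated 1–10 µM for 24 h at 37 °C, 5% CO₂; washed, 50 µM monochlorobimane in PBS 30 min at 37 °C, fluorescence read at excitation 360 nm, emission 465 nm; arbitrary fluorescence units; mean ± SD, three independent experiments.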

Data set [4] has as its target T1, Alpha-1A adrenergic receptor (Homo sapiens, UniProt P35348).
T1 sequence (P35348 whole entry): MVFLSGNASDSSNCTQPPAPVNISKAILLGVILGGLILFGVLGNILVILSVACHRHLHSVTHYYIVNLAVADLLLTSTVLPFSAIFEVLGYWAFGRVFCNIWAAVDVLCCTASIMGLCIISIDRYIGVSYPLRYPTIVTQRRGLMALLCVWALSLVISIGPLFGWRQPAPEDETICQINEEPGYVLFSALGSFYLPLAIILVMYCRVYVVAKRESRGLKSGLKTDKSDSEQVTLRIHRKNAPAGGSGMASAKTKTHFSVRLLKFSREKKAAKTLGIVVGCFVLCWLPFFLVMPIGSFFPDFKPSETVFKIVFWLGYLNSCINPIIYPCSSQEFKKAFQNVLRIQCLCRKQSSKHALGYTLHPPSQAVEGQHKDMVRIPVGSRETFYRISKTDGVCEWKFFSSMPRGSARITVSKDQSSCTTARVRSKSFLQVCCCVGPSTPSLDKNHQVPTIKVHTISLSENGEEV
The data set is described as follows: Displacement of [3H]prazosin from human alpha1A adrenoceptor expressed in CHO cell membranes after 30 mins. In general terms: Loss of bound radioactivity is the signal in a displacement assay; it reports binding, not function.

The subject of data set [5] is LNCaP. The data set can be described thus: Induction of apoptosis in human LNCAP cells assessed as increase in DNA fragmentation after 24 hrs by spectrophotometer. In kind it is functional, cell-based. The procedure, abridged: as §2
Data set [6] is filed under the species Homo sapiens. The data set is described as follows: Selectivity ratio of Ki for human alpha1A adrenoceptor to Ki for human alpha1B adrenoceptor.
In data set [7] the test system is LNCaP. The data set can be described thus: Antioxidant activity in human LNCAP cells assessed as inhibition of t-BuOOH-induced ROS level at 1 to 10 uM after 24 hrs by DCFH-DA dye-based spectrofluorometric analysis. In kind it is functional, cell-based.
Data set [8] addresses T2, Alpha-1D adrenergic receptor (Homo sapiens, UniProt P25100).
T2 sequence (P25100 whole entry): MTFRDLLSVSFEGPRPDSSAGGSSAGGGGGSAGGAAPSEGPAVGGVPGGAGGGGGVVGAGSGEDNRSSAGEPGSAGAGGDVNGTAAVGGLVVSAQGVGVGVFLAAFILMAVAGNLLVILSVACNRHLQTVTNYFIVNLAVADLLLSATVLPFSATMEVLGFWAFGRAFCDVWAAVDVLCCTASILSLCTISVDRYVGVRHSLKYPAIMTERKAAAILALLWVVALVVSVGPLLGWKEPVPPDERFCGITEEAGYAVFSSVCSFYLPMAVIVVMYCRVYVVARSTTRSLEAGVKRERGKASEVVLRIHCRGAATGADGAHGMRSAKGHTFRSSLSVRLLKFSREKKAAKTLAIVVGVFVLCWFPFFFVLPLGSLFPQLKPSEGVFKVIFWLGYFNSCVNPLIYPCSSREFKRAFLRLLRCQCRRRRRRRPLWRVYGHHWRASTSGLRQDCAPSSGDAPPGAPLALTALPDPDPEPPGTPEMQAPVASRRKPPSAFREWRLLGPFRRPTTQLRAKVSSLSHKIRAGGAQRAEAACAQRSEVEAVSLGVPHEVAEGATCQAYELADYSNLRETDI
The data set is described as follows: Displacement of [3H]prazosin from human alpha1D adrenoceptor expressed in CHO cell membranes after 30 mins.

The species entered for data set [9] is Homo sapiens. The data set can be described thus: Selectivity ratio of Ki for human alpha1D adrenoceptor to Ki for human alpha1B adrenoceptor.
The test system of data set [10] is LNCaP. The data set is described as follows: Antiproliferative activity against human LNCAP cells after 120 hrs by MTT assay. Type of data set: functional, cell-based. The procedure, abridged: as §1
Data set [11] concerns LNCaP. The data set can be described thus: Induction of ROS generation in human LNCAP cells after 24 hrs by DCFH-DA dye-based spectrofluorometric analysis. In kind it is functional, cell-based. Summed up:
(§3)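 LNCaP cells seeded at 2 × 10⁴ cells/well, exposed to compounds (1–10 µM) for 24 h; then loaded with 5 µM DCFH-DA in PBS, 37 °C, 5% CO₂, 30 min, washed, fluorescence read (excitation 485 nm). Antioxidant lines involve t-BuOOH challenge. Output as fold increase of intracellular ROS over untreated; mean ± SD, three independent experiments.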

For data set [12], the system named is PC-3. The data set is described as follows: Growth inhibition of human PC3 cells at 10 uM after 48 hrs by SRB assay relative to control. Type of data set: functional. Conditions: PC-3, 48 h, read-out: GI. The procedure, abridged: (§4)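 NCI one-dose screen at 10 µM across 60 human tumour lines, 48 h exposure; growth given relative to no-drug control and to time-zero cell number, so 0–100 means inhibition and below 0 lethality; 100 means no inhibition.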

For data set [13], the system named is DU-145. The data set can be described thus: Antiproliferative activity against human DU145 cells after 120 hrs by MTT assay. Type of data set: functional, cell-based. The conditions noted are these: DU-145, 120 h. Summed up:
as §1
On the technique in general: Formazan colour is commonly taken as a measure of viable cells.

Data set [14] concerns LNCaP. The data set is described as follows: Induction of ROS generation in human LNCAP cells at 1 to 10 uM after 24 hrs by DCFH-DA dye-based spectrofluorometric analysis relative to control. In kind it is functional. Summed up: as §3
In data set [15] the target is T3, Alpha-1B adrenergic receptor (Homo sapiens, UniProt P35368).
T3 sequence (P35368 whole entry): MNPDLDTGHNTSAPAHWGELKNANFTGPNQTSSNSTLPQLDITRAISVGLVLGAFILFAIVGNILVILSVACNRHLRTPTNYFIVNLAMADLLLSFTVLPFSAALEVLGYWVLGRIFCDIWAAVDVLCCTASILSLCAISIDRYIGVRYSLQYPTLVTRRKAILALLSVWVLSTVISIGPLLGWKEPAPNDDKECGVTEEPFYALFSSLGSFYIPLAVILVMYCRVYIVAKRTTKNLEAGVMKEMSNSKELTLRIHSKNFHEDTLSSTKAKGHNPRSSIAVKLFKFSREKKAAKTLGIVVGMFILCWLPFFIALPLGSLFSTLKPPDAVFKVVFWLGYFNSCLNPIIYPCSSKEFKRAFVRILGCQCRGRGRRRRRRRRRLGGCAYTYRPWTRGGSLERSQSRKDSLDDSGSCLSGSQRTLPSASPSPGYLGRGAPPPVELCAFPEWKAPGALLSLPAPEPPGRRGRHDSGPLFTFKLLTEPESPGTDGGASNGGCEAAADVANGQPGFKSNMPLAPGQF
The data set is described as follows: Displacement of [3H]prazosin from human alpha1B adrenoceptor expressed in CHO cell membranes after 30 mins.

Data set [16] relates to Panel NCI-60 (60 carcinoma cell lines). The data set can be described thus: Antiproliferative activity against human NCI60 cells at 10 uM after 48 hrs by SRB assay. In kind it is functional, cell-based. Summed up:
as §4
A general note: In SRB staining, fixed cells bind dye roughly in proportion to their protein.

Data set [17] has as its system LNCaP. The data set is described as follows: Antioxidant activity in human LNCAP cells assessed as inhibition of t-BuOOH-induced ROS level at 1 to 10 uM after 30 mins by DCFH-DA dye-based spectrofluorometric analysis relative to control. In kind it is functional.
A short description of data set [18]: Selectivity index, ratio of cytotoxic concentration for HGF cells to IC50 for human LNCAP cells. Type of data set: toxicity. Conditions: HGF cells and LNCAP cells, read-out: Selectivity Index.
The subject of data set [19] is DU-145. The data set can be described thus: Antiproliferative activity against human DU145 cells at 10 uM after 48 hrs by SRB assay relative to control. Type of data set: functional. The procedure, abridged:
as §4

The nature of data set [20]: Selectivity index, ratio of cytotoxic concentration for HGF cells to IC10 for human LNCAP cells. In kind it is toxicity. The conditions noted are these: HGF cells and LNCAP cells, read-out: Selectivity Index.
For data set [21], the system named is LNCaP. The data set is described as follows: Antioxidant activity in human LNCAP cells assessed as inhibition of t-BuOOH-induced ROS level after 30 mins by DCFH-DA dye-based spectrofluorometric analysis. Type of data set: functional, cell-based.
Data set [22] has as its system LNCaP. The data set is described as follows: Induction of necrosis in human LNCAP cells assessed as loss of plasma membrane integrity at 1 to 10 uM after 24 hrs by trypan blue staining-based Neubauer hemocytometric method. In kind it is functional, cell-based. The procedure, abridged:
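LNCaP cells seeded at 1 × 10⁶ cells/well, treated 1–10 µM for 24 h at 37 °C, 5% CO₂; scraped into PBS, mixed 1:1 with 0.5% trypan blue, counted on a Neubauer hemocytometer; percentage of stained cells from at least 3 separate counts.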

The source made the active and inactive calls. The rule behind the calls is not given here.

In the case of `COc1cc2nc(N3CCC[C@H](NC4=CC(=O)c5ccccc5C4=O)C3)nc(N)c2cc1OC`, the IC50 in the data set with PC-3 [1] stood at 18.2 µM; with LNCaP [10], 6.32 µM; in the data set on DU-145 [13] it was 18.5 µM. Also, in the data set on LNCaP [2], the “fold change (FC)” value was 9.9. Besides, the outcome (with LNCaP [3]; in data set [16]) was Active. Also, the values for the Ki in data set [4], in data set [8] and in data set [15] were 0.00708 µM, 0.00214 µM and 0.000525 µM, respectively. Further, the Activity result in the data set with LNCaP [5] is “Dose-dependent effect”; in the data set on LNCaP [11], “Dose-dependent effect”; in the data set with LNCaP [14] it was 56%; in the data set with DU-145 [19], 54%. For the same compound, the Ratio Ki worked out at 13 in the data set filed under Homo sapiens [6] and 4 in the data set filed under Homo sapiens [9]. The inhibition entry in the data set on LNCaP [7] was “inactive”. In addition, in the data set with PC-3 [12], the inhibition of growth at 10 µM came to 77%. In addition, the “inhibition (INH)” value with LNCaP [17] was determined as 34%. Moreover, the selectivity ratio in data set [18] was 4.7; in data set [20], 9.1. Also, the inhibition entry with LNCaP [21] was “Dose-dependent effect”. Also, the outcome with LNCaP [22] was inactive.
